Data from ChEMBL document CHEMBL1781906, “New quinolin-4-yl-1,2,3-triazoles carrying amides, sulphonamides and amidopiperazines as potential antitubercular agents” (2011).
≈ marks a conversion by molar mass, not a printed value.

Legend:
Assay type in all cases: functional
[1] = tested on: Mycobacterium tuberculosis; test: Antimycobacterial activity against Mycobacterium tuberculosis H37Rv ATCC 27294 after 7 days by resazurin method; conditions: H37Rv ATCC 27294, 168 h
Outline: (§1)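 H37Rv was grown in Middlebrook 7H9 broth with 10% OADC, diluted to McFarland 2 in the same medium, and added to fresh medium in 96-well plates with compound. Compounds were tested at 1, 10 and 100. The dye turned pink in controls after […] at 37 °C.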

[2] = tested on: Mycobacterium tuberculosis; test: Antimycobacterial activity against Mycobacterium tuberculosis H37Rv ATCC 27294 assessed as inhibition of bacterial growth at 1 to 100 ug/ml after 7 days by resazurin method; outline: as §1
Pseudomonas aeruginosa = test: Antibacterial activity against Pseudomonas aeruginosa ATCC 27853 after 18 to 24 hrs by […]
Staphylococcus aureus = test: Antibacterial activity against Staphylococcus aureus ATCC 25923 after 18 to 24 hrs by serial plate dilution method
Streptococcus pyogenes = test: Antibacterial activity against Streptococcus pyogenes after 18 to 24 hrs by serial plate dilution method
Klebsiella pneumoniae = test: Antibacterial activity against Klebsiella pneumoniae after 18 to 24 hrs by […]
Escherichia coli = test: Antibacterial activity against Escherichia coli ATCC 25922 after 18 to 24 hrs by […]
[3] = tested on: Mycolicibacterium smegmatis; test: Antimycobacterial activity against Mycobacterium smegmatis ATCC 19420 after 7 days by resazurin method; conditions: ATCC 19420, 168 h
Outline: (§2)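 MIC was determined by resazurin microplate assay. Resazurin turns from blue to pink when reduced by viable cells, and wells with no colour change were scored as inhibited. Isoniazid and rifampicin were reference drugs.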

[4] = tested on: Mycolicibacterium fortuitum; test: Antimycobacterial activity against Mycobacterium fortuitum ATCC 19542 after 7 days by resazurin method; conditions: ATCC 19542, 168 h; outline: as §2

COc1ccc2nc(C)cc(-n3cc(CN4CCN(C(C)=O)CC4)nn3)c2c1
MIC [1]: 0.625 µg/mL (≈ 1.64 µM)
inhibition (INH) [2]: 95%
MIC (Pseudomonas aeruginosa): 0.2 µg/mL (≈ 0.526 µM)
MIC (Staphylococcus aureus): 0.4 µg/mL (≈ 1.05 µM)
MIC (Streptococcus pyogenes): 0.2 µg/mL (≈ 0.526 µM)
MIC (Klebsiella pneumoniae): 0.1 µg/mL (≈ 0.263 µM)
MIC (Escherichia coli): 0.1 µg/mL (≈ 0.263 µM)
MIC [3]: 10 µg/mL (≈ 26.3 µM)
MIC [4]: 100 µg/mL (≈ 263 µM)

COc1ccc2nc(C)cc(-n3cc(CN4CCN(C(=O)c5ccc(Cl)c(Cl)c5)CC4)nn3)c2c1
MIC [1]: 5 µg/mL (≈ 9.78 µM)
inhibition (INH) [2]: 85%
MIC (Pseudomonas aeruginosa): 0.8 µg/mL (≈ 1.56 µM)
MIC (Staphylococcus aureus): 6.25 µg/mL (≈ 12.2 µM)
MIC (Streptococcus pyogenes): 0.8 µg/mL (≈ 1.56 µM)
MIC (Klebsiella pneumoniae): 0.8 µg/mL (≈ 1.56 µM)
MIC (Escherichia coli): 3.12 µg/mL (≈ 6.1 µM)
MIC [3]: 100 µg/mL (≈ 196 µM)
MIC [4]: 100 µg/mL (≈ 196 µM)

COc1ccc2nc(C)cc(-n3cc(CNC(=O)c4ccccc4F)nn3)c2c1
MIC [1]: 1 µg/mL (≈ 2.55 µM)
inhibition (INH) [2]: 90%
MIC (Pseudomonas aeruginosa): 0.4 µg/mL (≈ 1.02 µM)
MIC (Staphylococcus aureus): 0.8 µg/mL (≈ 2.04 µM)
MIC (Streptococcus pyogenes): 0.2 µg/mL (≈ 0.511 µM)
MIC (Klebsiella pneumoniae): 0.2 µg/mL (≈ 0.511 µM)
MIC (Escherichia coli): 0.4 µg/mL (≈ 1.02 µM)
MIC [3]: 100 µg/mL (≈ 255 µM)
MIC [4]: 100 µg/mL (≈ 255 µM)

COc1ccc2nc(C)cc(-n3cc(CNC(C)=O)nn3)c2c1
MIC [1]: 0.625 µg/mL (≈ 2.01 µM)
inhibition (INH) [2]: 95%
MIC (Pseudomonas aeruginosa): 0.2 µg/mL (≈ 0.642 µM)
MIC (Staphylococcus aureus): 0.4 µg/mL (≈ 1.28 µM)
MIC (Streptococcus pyogenes): 0.2 µg/mL (≈ 0.642 µM)
MIC (Klebsiella pneumoniae): 0.1 µg/mL (≈ 0.321 µM)
MIC (Escherichia coli): 0.1 µg/mL (≈ 0.321 µM)
MIC [3]: 10 µg/mL (≈ 32.1 µM)
MIC [4]: 10 µg/mL (≈ 32.1 µM)

COc1ccc2nc(C)cc(-n3cc(CNC(=O)C4CC4)nn3)c2c1
MIC [1]: 1 µg/mL (≈ 2.96 µM)
inhibition (INH) [2]: 90%
MIC (Pseudomonas aeruginosa): 1.6 µg/mL (≈ 4.74 µM)
MIC (Staphylococcus aureus): 0.4 µg/mL (≈ 1.19 µM)
MIC (Streptococcus pyogenes): 0.4 µg/mL (≈ 1.19 µM)
MIC (Klebsiella pneumoniae): 0.2 µg/mL (≈ 0.593 µM)
MIC (Escherichia coli): 0.4 µg/mL (≈ 1.19 µM)
MIC [3]: 100 µg/mL (≈ 296 µM)
MIC [4]: 100 µg/mL (≈ 296 µM)

COc1ccc2nc(C)cc(-n3cc(CNC(=O)C4CCC4)nn3)c2c1
MIC [1]: 10 µg/mL (≈ 28.5 µM)
inhibition (INH) [2]: 85%
MIC (Pseudomonas aeruginosa): 0.8 µg/mL (≈ 2.28 µM)
MIC (Staphylococcus aureus): 1.6 µg/mL (≈ 4.55 µM)
MIC (Streptococcus pyogenes): 0.8 µg/mL (≈ 2.28 µM)
MIC (Klebsiella pneumoniae): 1.6 µg/mL (≈ 4.55 µM)
MIC (Escherichia coli): 1.6 µg/mL (≈ 4.55 µM)
MIC [3]: 100 µg/mL (≈ 285 µM)
MIC [4]: 100 µg/mL (≈ 285 µM)

COc1ccc2nc(C)cc(-n3cc(CNC(=O)c4ccc(F)cc4)nn3)c2c1
MIC [1]: 0.625 µg/mL (≈ 1.6 µM)
inhibition (INH) [2]: 90%
MIC (Pseudomonas aeruginosa): 0.2 µg/mL (≈ 0.511 µM)
MIC (Staphylococcus aureus): 0.8 µg/mL (≈ 2.04 µM)
MIC (Streptococcus pyogenes): 0.2 µg/mL (≈ 0.511 µM)
MIC (Klebsiella pneumoniae): 0.2 µg/mL (≈ 0.511 µM)
MIC (Escherichia coli): 0.2 µg/mL (≈ 0.511 µM)
MIC [3]: 10 µg/mL (≈ 25.5 µM)
MIC [4]: 100 µg/mL (≈ 255 µM)

COc1ccc2nc(C)cc(-n3cc(CNC(=O)c4ccccc4Cl)nn3)c2c1
MIC [1]: 10 µg/mL (≈ 24.5 µM)
inhibition (INH) [2]: 80%
MIC (Pseudomonas aeruginosa): 6.25 µg/mL (≈ 15.3 µM)
MIC (Staphylococcus aureus): 1.6 µg/mL (≈ 3.92 µM)
MIC (Streptococcus pyogenes): 3.12 µg/mL (≈ 7.65 µM)
MIC (Klebsiella pneumoniae): 3.12 µg/mL (≈ 7.65 µM)
MIC (Escherichia coli): 3.12 µg/mL (≈ 7.65 µM)
MIC [3]: 100 µg/mL (≈ 245 µM)
MIC [4]: 100 µg/mL (≈ 245 µM)

CCc1ccc(C(=O)NCc2cn(-c3cc(C)nc4ccc(OC)cc34)nn2)cc1
MIC [1]: 100 µg/mL (≈ 249 µM)
inhibition (INH) [2]: 80%
MIC (Pseudomonas aeruginosa): 6.25 µg/mL (≈ 15.6 µM)
MIC (Staphylococcus aureus): 3.12 µg/mL (≈ 7.77 µM)
MIC (Streptococcus pyogenes): 3.12 µg/mL (≈ 7.77 µM)
MIC (Klebsiella pneumoniae): 3.12 µg/mL (≈ 7.77 µM)
MIC (Escherichia coli): 3.12 µg/mL (≈ 7.77 µM)
MIC [3]: 100 µg/mL (≈ 249 µM)
MIC [4]: 100 µg/mL (≈ 249 µM)

COc1ccc2nc(C)cc(-n3cc(CNC(=O)c4ccc(C)cc4)nn3)c2c1
MIC [1]: 100 µg/mL (≈ 258 µM)
MIC (Pseudomonas aeruginosa): 6.25 µg/mL (≈ 16.1 µM)
MIC (Staphylococcus aureus): 1.6 µg/mL (≈ 4.13 µM)
MIC (Streptococcus pyogenes): 0.8 µg/mL (≈ 2.06 µM)
MIC (Klebsiella pneumoniae): 3.12 µg/mL (≈ 8.05 µM)
MIC (Escherichia coli): 3.12 µg/mL (≈ 8.05 µM)
MIC [3]: 100 µg/mL (≈ 258 µM)
MIC [4]: 100 µg/mL (≈ 258 µM)

COc1ccc(C(=O)NCc2cn(-c3cc(C)nc4ccc(OC)cc34)nn2)cc1
MIC [1]: 0.625 µg/mL (≈ 1.55 µM)
inhibition (INH) [2]: 95%
MIC (Pseudomonas aeruginosa): 0.4 µg/mL (≈ 0.991 µM)
MIC (Staphylococcus aureus): 0.8 µg/mL (≈ 1.98 µM)
MIC (Streptococcus pyogenes): 0.4 µg/mL (≈ 0.991 µM)
MIC (Klebsiella pneumoniae): 0.1 µg/mL (≈ 0.248 µM)
MIC (Escherichia coli): 0.1 µg/mL (≈ 0.248 µM)
MIC [3]: 5 µg/mL (≈ 12.4 µM)
MIC [4]: 10 µg/mL (≈ 24.8 µM)

COc1ccc2nc(C)cc(-n3cc(CNC(=O)c4ccc(C(F)(F)F)cc4)nn3)c2c1
MIC [1]: 0.625 µg/mL (≈ 1.42 µM)
inhibition (INH) [2]: 95%
MIC (Pseudomonas aeruginosa): 0.4 µg/mL (≈ 0.906 µM)
MIC (Staphylococcus aureus): 0.4 µg/mL (≈ 0.906 µM)
MIC (Streptococcus pyogenes): 0.2 µg/mL (≈ 0.453 µM)
MIC (Klebsiella pneumoniae): 0.2 µg/mL (≈ 0.453 µM)
MIC (Escherichia coli): 0.4 µg/mL (≈ 0.906 µM)
MIC [3]: 10 µg/mL (≈ 22.7 µM)
MIC [4]: 5 µg/mL (≈ 11.3 µM)

COc1ccc2nc(C)cc(-n3cc(CNS(=O)(=O)c4ccc(F)cc4)nn3)c2c1
MIC [1]: 1 µg/mL (≈ 2.34 µM)
inhibition (INH) [2]: 85%
MIC (Pseudomonas aeruginosa): 0.8 µg/mL (≈ 1.87 µM)
MIC (Staphylococcus aureus): 0.4 µg/mL (≈ 0.936 µM)
MIC (Streptococcus pyogenes): 0.4 µg/mL (≈ 0.936 µM)
MIC (Klebsiella pneumoniae): 3.12 µg/mL (≈ 7.3 µM)
MIC (Escherichia coli): 3.12 µg/mL (≈ 7.3 µM)
MIC [3]: 100 µg/mL (≈ 234 µM)
MIC [4]: 100 µg/mL (≈ 234 µM)

COc1ccc2nc(C)cc(-n3cc(CNS(=O)(=O)c4ccccc4C(F)(F)F)nn3)c2c1
MIC [1]: 1 µg/mL (≈ 2.09 µM)
inhibition (INH) [2]: 90%
MIC (Pseudomonas aeruginosa): 0.4 µg/mL (≈ 0.838 µM)
MIC (Staphylococcus aureus): 0.8 µg/mL (≈ 1.68 µM)
MIC (Streptococcus pyogenes): 0.4 µg/mL (≈ 0.838 µM)
MIC (Klebsiella pneumoniae): 0.4 µg/mL (≈ 0.838 µM)
MIC (Escherichia coli): 0.2 µg/mL (≈ 0.419 µM)
MIC [3]: 100 µg/mL (≈ 209 µM)
MIC [4]: 10 µg/mL (≈ 20.9 µM)

COc1ccc2nc(C)cc(-n3cc(CNS(=O)(=O)c4ccc(Cl)c(Cl)c4)nn3)c2c1
MIC [1]: 100 µg/mL (≈ 209 µM)
MIC (Pseudomonas aeruginosa): 12.5 µg/mL (≈ 26.1 µM)
MIC (Staphylococcus aureus): 1.6 µg/mL (≈ 3.34 µM)
MIC (Streptococcus pyogenes): 3.12 µg/mL (≈ 6.52 µM)
MIC (Klebsiella pneumoniae): 3.12 µg/mL (≈ 6.52 µM)
MIC (Escherichia coli): 12.5 µg/mL (≈ 26.1 µM)
MIC [3]: 100 µg/mL (≈ 209 µM)
MIC [4]: 100 µg/mL (≈ 209 µM)
